Screening data: PubChem BioAssay, Johns Hopkins Ion Channel Center
Hits are enriched below; roughly 3.5% of the tested compounds scored in any of these assays.
MrgX1 ag: activates human MrgX1 receptor signaling | AID 588627 | 310,000 compounds, 0.44% hits | MrgX1-HEK293 cells, Fluo-4 calcium fluorescence, agonist mode; active compounds read high | B-score at 10 µM | Q96LB2;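 active means calcium response B-score plate-corrected fluorescence ratio at least 3 library SD, with starting fluorescence B-score inside 5 SD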
Target sequence (Q96LB2 whole entry, looked up): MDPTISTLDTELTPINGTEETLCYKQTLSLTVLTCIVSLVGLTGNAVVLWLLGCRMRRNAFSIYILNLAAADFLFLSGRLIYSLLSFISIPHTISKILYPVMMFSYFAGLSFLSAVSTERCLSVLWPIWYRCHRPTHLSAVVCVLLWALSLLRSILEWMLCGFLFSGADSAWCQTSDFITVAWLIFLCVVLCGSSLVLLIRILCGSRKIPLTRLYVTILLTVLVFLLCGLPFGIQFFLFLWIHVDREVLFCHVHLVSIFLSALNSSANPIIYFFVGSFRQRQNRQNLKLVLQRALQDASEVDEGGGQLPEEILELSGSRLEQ
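System: HEK293 cells stably expressing human MrgX1 receptor; Dosing: test compound in the initial addition of three; Schedule: overnight plating, then 30 min 37 °C plus 30 min room-temperature dye loading; Detection: kinetic calcium dye fluorescence, Fluo-4 NW; Controls: per-plate positive and negative controls for Z′ factor.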
MrgX1 PAM: human MrgX1 positive allosteric modulation, primary screen; B-score at 10 µM; 310,000 compounds, 0.63% hits; Q96LB2; MrgX1-HEK293, Fluo-4 calcium flux, FDSS; active compounds read high;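 active means plate-corrected calcium response at least 3 library SD above typical, normal starting fluorescence, not activating the receptor alone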;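 further: compound read alongside a low EC10 to EC30 dose of BAM8-22 agonist; peak minus trough fluorescence over baseline measured at the second addition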
RGS4 block: inhibitors of human RGS4; HEK293 M3R/RGS4 inducible, Fluo-4 calcium flux; active compounds read high; triggered by carbachol at its EC20; B-score at 10 µM; 310,000 compounds, 0.45% hits; P49798;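 active means B-score, a plate-corrected calcium signal, over three deviations above library mean, with baseline fluorescence within five deviations of library mean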;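 further: RGS4 expression induced by doxycycline in cells with stable M3 receptor; B-score is computed from the integrated fluorescence ratio over baseline after carbachol; higher B-score means a larger calcium signal and so more RGS4 inhibition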
Target sequence (P49798 whole entry, looked up): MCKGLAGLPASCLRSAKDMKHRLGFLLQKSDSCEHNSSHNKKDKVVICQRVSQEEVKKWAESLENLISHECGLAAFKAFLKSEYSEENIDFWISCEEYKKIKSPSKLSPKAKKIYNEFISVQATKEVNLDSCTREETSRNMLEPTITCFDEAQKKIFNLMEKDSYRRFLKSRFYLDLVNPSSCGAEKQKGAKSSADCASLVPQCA
RGS4 pot: potentiators or activators of RGS4; HEK293 M3R/inducible RGS4, carbachol calcium flux Fluo4; active compounds read low; B-score at 10 µM; 310,000 compounds, 0.92% hits; AID 463111;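 active means B-score of the integrated calcium signal more than 4 SD below the library mean, with starting fluorescence not abnormally high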;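 further: negative B-score means reduced calcium response which marks RGS4 activation or potentiation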
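Test system: HEK293 cells with stable M3R and inducible RGS4; also added: carbachol at ECmax as muscarinic agonist stimulus; schedule: dye loading 30 min 37 °C, buffer rest 30 min RT; technique: kinetic calcium fluorescence imaging with Fluo4-AM dye, 2 µM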
MrgX1 antagonist: human MrgX1 receptor antagonism, primary screen | Q96LB2 | MRGX1-HEK293 calcium flux, Fluo-4, BAM8-22 antagonism; active compounds read low | B-score at 10 µM | 310,000 compounds, 1.3% hits | AID 588676;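 active means calcium-response B-score plate-corrected more than 3 library SD below zero, starting fluorescence within 5 deviations, no agonist response on first addition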;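 further: peak minus trough fluorescence over baseline after final BAM8-22 challenge near maximal dose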
RGS4 block valid: RGS4 inhibitor validation; shares compounds with RGS4 block; HEK293 M3R/RGS4, carbachol calcium Fluo-4 fluorescence; carbachol added at its EC20; 0 = buffer wells, 100 = carbachol control; calcium response, % at 10 µM; 1,700 compounds, 65% hits; AID 492999;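 active means duplicate-averaged calcium response above the buffer-only control mean plus 5 SD of those controls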;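 further: integrated fluorescence ratio F max minus min over baseline F0; higher response in RGS4-induced cells means RGS4 inhibition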
RGS4 uninduced: checks RGS4 inhibitor effects in non-induced HEK293 M3R cells | shares compounds with RGS4 block | carbachol calcium Fluo-4; submaximal (EC20) carbachol stimulus; buffer wells 0%, carbachol control wells 100% | activity (percent), % at 10 µM | 1,900 compounds, 20% hits; call rule not given here;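 further: RGS4 induction absent so cells express M3R without RGS4; higher means more calcium signal and flags a non-specific hit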
M3R basal Ca ctr: second RGS4 inhibitor counter-screen in uninduced cells lacking carbachol; shares compounds with RGS4 block; HEK293 M3R/RGS4 non-induced, Fluo-4 calcium, no carbachol; normalised: buffer wells 0%, carbachol wells 100%; calcium response (agonist-mode artifact), % at 10 µM; 1,900 compounds, 22% hits; AID 493001;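 active means duplicate-averaged calcium rise in uninduced cells above buffer wells' mean plus 5 SD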
Each line names hits and unclear results; the compound was inactive in the other large screens (follow-up assays come after a bar, where shown).

COCCNC(=S)N(CCCN(C)C)Cc1cc2cc3c(cc2[nH]c1=O)OCCO3	none | RGS4 block valid inactive | RGS4 uninduced inactive | M3R basal Ca ctr inactive
COc1ccc(OC)c(CN2C(=O)c3ccccc3C2C(=O)NCC2CCCO2)c1 (centres undefined)	none
O=C(CCN1C(=O)c2ccccc2S1(=O)=O)N1CCN(c2ccccc2)CC1	none
CC12CCC3(CO)COC(c4ccccc4O1)C2C3 (centres undefined)	none
CCn1c(=O)c2c(nc3n2CCCN3CCc2ccc(OC)c(OC)c2)n(C)c1=O	none
C/C(=C\c1cccc(Cl)c1)C(=O)c1c(C)cc(C)[nH]c1=O	none
COC(=O)c1ccc2ccccc2n1	none
CC1=NN(c2cccc(C(=O)O)c2)C(=O)/C1=C\C=C\c1ccco1	RGS4 block 9.8 | RGS4 block valid 16% | RGS4 uninduced 34% | M3R basal Ca ctr inactive
O=C(c1cncc(Br)c1)N1CCc2ccccc2C1	none
CC(C)(C)NC(=O)CON=C1c2ccccc2-c2ccccc21	none
Oc1ccc(N=C/C=C/c2cccc(Br)c2)cc1-c1nc2ccccc2s1	RGS4 block 8.6 | RGS4 block valid inactive | RGS4 uninduced inactive | M3R basal Ca ctr inactive
Cc1ccc(NS(=O)(=O)c2ccc3c(c2)C(=O)c2ccccc2C3=O)c(C)c1	none (no result: RGS4 block, RGS4 pot)
CN(C)c1ccc(C(=O)NCc2ccc3c(c2)CCO3)cc1	none
O=C(Cn1cnc2c(oc3ccccc32)c1=O)NCc1ccco1	none
O=c1c2ccccc2nc2n1CCS2(=O)=O	RGS4 block 6.2 | RGS4 block valid 26% | RGS4 uninduced inactive | M3R basal Ca ctr inactive
C=CCNC(=O)NC(=O)COC(=O)c1nc2nccc(C)n2n1	RGS4 block 4.7 | RGS4 block valid inactive | RGS4 uninduced inactive | M3R basal Ca ctr inactive
CCOC(=O)[C@@H]1[C@H]2COc3ccc(Br)cc3[C@@H]2N2C(=O)N(c3cccc(Cl)c3)C(=O)[C@]12C	none | RGS4 block valid inactive | RGS4 uninduced inactive | M3R basal Ca ctr inactive
C=CCSc1nc(Oc2ccccc2)c2sccc2n1	none
CC(NC(=O)/C(C#N)=C/c1ccc(Cl)c([N+](=O)[O-])c1)c1ccccc1 (centres undefined)	MrgX1 PAM 8.91, RGS4 block 49.3 | RGS4 block valid 22.5% | RGS4 uninduced inactive | M3R basal Ca ctr 31.0%
O=c1[nH]c(NCCO)nc2c1C1(CCCC1)Cc1ccccc1-2	RGS4 block 8.4 | RGS4 block valid 43.0% | RGS4 uninduced 70.0% | M3R basal Ca ctr 22.5%
CN(C)C(=O)COc1ccc(C(=O)/C=C/c2cccnc2)cc1	MrgX1 PAM 6.85, RGS4 block 5.59 | RGS4 block valid 17.0% | RGS4 uninduced inactive | M3R basal Ca ctr inactive
Cc1nc(SCC(C)C)[nH]c(=O)c1Cc1ccccc1	none
COCCNC(=S)N/N=C(\C)c1ccccc1OC	RGS4 block 5.69 | RGS4 block valid 39.5% | RGS4 uninduced inactive | M3R basal Ca ctr inactive
O=C(NCCCN1CCCC1)c1ccc2c(c1)N(Cc1ccccc1F)C(=O)c1ccccc1S2=O (centres undefined)	none
Cc1ccc(SC(CC(=O)c2ccc(C)cc2)C(=O)O)cc1 (centres undefined)	RGS4 block 4.67 | RGS4 block valid 8.0% | RGS4 uninduced inactive | M3R basal Ca ctr inactive
COc1ccc(C(C[N+](=O)[O-])c2c(C)cc3ccccn23)c(OC)c1 (centres undefined)	MrgX1 ag 40.8, RGS4 block 13.2 | RGS4 block valid inactive | RGS4 uninduced inactive | M3R basal Ca ctr inactive
O=C1NC(=O)/C(=C/c2ccc(-c3cc(C(=O)O)ccc3Cl)o2)S1	RGS4 block 6.16 | RGS4 block valid 12.5% | RGS4 uninduced inactive | M3R basal Ca ctr inactive
COc1cc2c(cc1OC)CN(CCC(=O)c1ccc(Br)cc1)CC2	RGS4 block 21.3 | RGS4 block valid 53.5% | RGS4 uninduced inactive | M3R basal Ca ctr 27.5%
CCOC(=O)CNc1nnc(SCC(=O)OCC)[nH]c1=O	none | RGS4 uninduced inactive | M3R basal Ca ctr inactive
CC1CCN(c2nc(-c3ccco3)c3c(c2C#N)CC(C)(C)OC3)CC1	none | RGS4 block valid inactive | RGS4 uninduced inactive | M3R basal Ca ctr 15%
O=[N+]([O-])c1ccc(N/N=C\c2cccnc2)nc1	none
COc1ccccc1/C=C/C=N/n1c(-c2cc(-c3ccccc3)n[nH]2)n[nH]c1=S	RGS4 block 7.7 | RGS4 block valid 45% | RGS4 uninduced 36% | M3R basal Ca ctr inactive
CCc1ccc(OCC2c3cc(OC)c(OC)cc3CCN2C(=S)NC)cc1 (centres undefined)	none
CCn1nc(NS(=O)(=O)c2ccc(NC(C)=O)cc2)c2cc3cccc(C)c3nc21	none
COc1cc(CNC(C)(C)CO)ccc1OCC(=O)NC(C)(C)C	none
COc1ccc(/C=C2/C(=O)ON=C2c2ccccc2)cc1OC	none | RGS4 uninduced inactive | M3R basal Ca ctr 64%
COC(=O)c1ccc(COc2ccccc2/C=C(\C#N)C(=O)Nc2c(C)cccc2C)cc1	RGS4 block 5.62 | RGS4 block valid 8.0% | RGS4 uninduced inactive | M3R basal Ca ctr inactive
Cc1cc([N+](=O)[O-])ccc1NC(=O)Nc1ccc(F)cc1F	none
CC(NCC(O)COC1CCC(C(C)(C)C)CC1)c1ccccc1 (centres undefined)	RGS4 block 10.3 | RGS4 block valid 5.0% | RGS4 uninduced inactive | M3R basal Ca ctr inactive
CCOC(=O)c1nn(-c2ccccc2)c(C#N)c1N	none
Cc1ccc(-c2cc(C(F)F)n3ncc(C(=O)N4CCc5ccccc54)c3n2)cc1	none
O=C(CCN1CCN(C(=O)c2ccccc2)CC1)c1ccc(Br)cc1	RGS4 block 6 | RGS4 block valid inactive | RGS4 uninduced inactive | M3R basal Ca ctr 10%
O=C(c1ccc(COc2ccccc2[N+](=O)[O-])o1)N1CCCCCC1	none
CCN(CC)c1ccc(/C=N\N2CCN(Cc3ccc(C)cc3)CC2)cc1	none | RGS4 block valid inactive | RGS4 uninduced inactive | M3R basal Ca ctr inactive
Cc1cccc(N2C(=O)/C(=C/c3cccnc3)SC2=S)c1	RGS4 block 4.89 | RGS4 block valid 19.0% | RGS4 uninduced 42.5% | M3R basal Ca ctr inactive
CCC(C(=O)N1CCCC1)n1nc(C)c2c(C)n(-c3ccccc3)nc2c1=O (centres undefined)	none | RGS4 block valid inactive | RGS4 uninduced inactive | M3R basal Ca ctr inactive
CC1=C(C#N)c2nc(N)c(C#N)c(C)c2/C1=C\c1ccc(-c2ccccc2C(=O)O)o1	RGS4 block 5.6 (no result: MrgX1 ag, MrgX1 PAM, MrgX1 antagonist) | RGS4 block valid 24% | RGS4 uninduced 32% | M3R basal Ca ctr inactive
